CHRM5 PAM: human M5 muscarinic receptor positive allosteric modulators, primary screen, CHO-K1 cells, Fluo-8 calcium fluorescence | Muscarinic acetylcholine receptor M5 (Homo sapiens), P08912 | CHO-K1 hM5, ACh EC20 PAM; 0% = ACh EC20, 100% = ACh EC100 | activation, % at 3 µM | 0.3% of 360,000 active | AID 624038, 2012;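 active means activation above the run cutoff, the mean activation of all test compounds plus 3 SD, cut at about 18% in these data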
Target sequence (P08912 whole entry, looked up): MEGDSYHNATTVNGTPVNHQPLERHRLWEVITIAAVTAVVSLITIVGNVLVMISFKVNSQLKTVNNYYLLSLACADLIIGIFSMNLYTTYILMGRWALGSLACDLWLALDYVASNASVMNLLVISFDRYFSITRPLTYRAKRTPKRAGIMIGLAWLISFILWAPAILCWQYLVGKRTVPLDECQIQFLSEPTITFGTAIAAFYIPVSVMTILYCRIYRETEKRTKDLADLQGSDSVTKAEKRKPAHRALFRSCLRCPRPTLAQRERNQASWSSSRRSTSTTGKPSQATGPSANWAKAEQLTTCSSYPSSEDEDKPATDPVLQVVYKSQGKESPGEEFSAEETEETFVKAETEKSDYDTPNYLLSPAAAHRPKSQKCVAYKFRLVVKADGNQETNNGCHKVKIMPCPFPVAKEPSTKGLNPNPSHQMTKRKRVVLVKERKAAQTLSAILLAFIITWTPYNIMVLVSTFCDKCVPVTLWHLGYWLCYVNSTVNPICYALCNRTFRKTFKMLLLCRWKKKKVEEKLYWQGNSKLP
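Replicates: One well per compound, no replicates | System: Human M5 receptor in CHO-K1 cells | Benchmarks: Low control EC20 acetylcholine (0%), high control EC100 acetylcholine (100%) | Probe or stimulus: Acetylcholine, EC20 level | Times: Fluo-8 loading 80 min at 37 °C plus 30 min room temperature | Signal: Intracellular calcium via Fluo-8 fluorescence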
CHRM1 antagonist: human M1 muscarinic receptor antagonists, primary screen, CHO-K1 cells, Fluo-8 calcium fluorescence, 1536-well; Muscarinic acetylcholine receptor M1 (Homo sapiens), P11229; CHO-K1 hM1, ACh EC80 antagonist; inhibition, % at 3 µM; 1.3% of 360,000 active;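 active means percent inhibition above its own plate's cutoff, namely the mean of that plate's compound wells plus 3 SD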;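 further: peak over basal fluorescence ratio during 140 s after agonist addition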
M5 antag: human M5 muscarinic receptor antagonists, primary screen, CHO cells, Fluo-8 calcium fluorescence. Muscarinic acetylcholine receptor M5 (Homo sapiens), P08912. CHO-hM5 cells, ACh EC80. inhibition, % at 3 µM. 0.59% of 360,000 active. AID 624040, 2012;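 active means inhibition above a per-plate cutoff, the mean of that plate's test compounds plus 3 SD, cut at about 27% in these data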
CHRM1 PAM: human M1 muscarinic receptor positive allosteric modulators, primary screen, CHO-K1 cells, Fluo-8 calcium fluorescence, 1536-well | Muscarinic acetylcholine receptor M1 (Homo sapiens), P11229 | CHO-K1 hM1, ACh EC20; 0% = ACh EC20, 100% = maximal ACh | activation, % at 3 µM | 0.088% of 360,000 active; in the data active means activation above about 19%, passing the limit was not always enough
M5 ag: human M5 muscarinic receptor agonists, primary screen, CHO-K1 cells, Fluo-8 calcium fluorescence. 0.19% of 360,000 active. CHO-K1 hM5 cells; 0% DMSO wells, 100% maximal acetylcholine response. activation, % at 3 µM;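 active means activation above the run's mean over test compounds plus 3 SD, cut at about 23% in these data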;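 further: signal is peak over basal fluorescence ratio across the kinetic read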
CHRM1 agonist: human M1 muscarinic receptor agonists, primary screen, Fluo-8 calcium fluorescence, CHO-K1 cells, HTS; Muscarinic acetylcholine receptor M1 (Homo sapiens), P11229; CHO-K1 hM1, agonist mode; 0% DMSO, 100% acetylcholine EC100; activation, % at 3 µM; 0.33% of 360,000 active;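 active means activation above the run's mean compound activation plus 3 SD, cut at about 16% in these data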;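 further: peak over basal fluorescence ratio within a 140 s kinetic read after compound addition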
Of the large screens only hits and unclear results are named; the others gave an inactive call. Hits are enriched below; roughly 2% of the tested compounds scored in any of these assays.

Cc1cccc(C)c1NC(=O)c1cn(-c2ccccc2)nc1-c1ccccc1	none
Cn1c(SCC(N)=O)nnc1-c1ccc(S(=O)(=O)N2CCCC2)cc1	none
CC1CCN(CCCCOc2ccc(Br)cc2)CC1	CHRM1 antagonist 31
CN(C)CCCCOc1ccccc1-c1ccccc1	CHRM1 antagonist 18.3
CCCc1nc2n[nH]c(N)c2c2c1CCCC2	none
CCOC(=O)C1CCCN(C2=NC(=O)/C(=C/c3ccc(N(C)C)cc3)S2)C1 (centres undefined)	CHRM1 agonist 24.4
COc1ccc(CN2CCCC(C(=O)c3cccc(C(F)(F)F)c3)C2)cc1O (centres undefined)	none
CCOc1ccccc1C(=O)OCC(=O)NCCNC(=O)COC(=O)c1ccccc1OCC	CHRM5 PAM 38
Cc1cccc(NC(=O)CCc2ccccc2)c1C	CHRM5 PAM 26
COc1cc(/C=N\n2nnnc2N)ccc1OCc1ccc(F)cc1	CHRM1 antagonist active
c1ccc(OCCN2CCN(C(c3ccccc3)c3ccccc3)CC2)cc1	CHRM1 antagonist 52.3
Oc1ccccc1Oc1ncc(Br)c(N2CCOCC2)n1	CHRM1 antagonist 84
CCCNC(=O)C1(C)CCN(C(=O)c2ccc3c(c2)CCO3)C1 (centres undefined)	CHRM1 PAM 30.6
COc1ccc(C2SCC(=O)N2c2c(C)n(C)n(-c3ccccc3)c2=O)cc1OC (centres undefined)	CHRM5 PAM 33.2
Oc1ccc(Cl)cc1C1=NNC(c2cc(Br)cc3c2OCOC3)C1 (centres undefined)	CHRM5 PAM 21
COc1cccc(C2=Cc3ccc(F)cc3C(CC(C)=O)N2c2ccc(C#CC3(O)CCCCC3)cc2)c1 (centres undefined)	none (no result: CHRM1 antagonist, CHRM1 PAM, CHRM1 agonist)
COc1ccc(CN(C)C[C@@H]2OCCCC[C@H](C)Oc3ccc(NC(=O)Nc4ccc(F)cc4)cc3C(=O)N([C@H](C)CO)C[C@H]2C)cc1	none
Cc1nc2c(OCc3cc(Cl)cc(Cl)c3)cccn2c1N(C)C(=O)CCC1CCCC1	CHRM1 antagonist 38
Cc1nc2ccc(C(=O)N3c4ccccc4N=C(c4ccc(C(F)(F)F)cc4)C3C(=O)NC(C)(C)C)cc2[nH]1 (centres undefined)	none (no result: CHRM1 antagonist, CHRM1 PAM, CHRM1 agonist)
CCOc1ccc2oc(C(=O)NCC3CCCO3)c(C)c2c1 (centres undefined)	CHRM1 antagonist 25.1
CON(C)C(=O)CC(CN(Cc1ccccc1)C(=O)OC(C)(C)C)c1ccc(Cl)cc1 (centres undefined)	none
CN1C[C@@H]2C[C@@H](C3=Cc4cc(Cl)ccc4OC3)N3CCC[C@@]23C1=O	none
Cc1cc(C)nc(/N=C(\N)Nc2ccc(OCc3ccccc3)cc2)n1	CHRM1 antagonist 89.4, M5 antag 96.3, M5 ag 62.6, CHRM1 agonist 69.8
COc1cc(/C=N/NC(=O)c2nc3ccccn3c2C)cc(OC)c1O	CHRM5 PAM 18.6
COc1ccc(NC(=O)C2CCCN(S(C)(=O)=O)C2)c(OC)c1 (centres undefined)	CHRM5 PAM 19
COC(=O)c1cc2c(ccn2-c2ccc(F)cc2)n1Cc1ccc(OC(C)=O)cc1	none
OC(c1ccc(OCc2ccccc2)cc1)c1nnc(-c2ccccc2)o1 (centres undefined)	none
COc1ccccc1CN1CCC(CNS(=O)(=O)c2cc(-c3cc(C)no3)ccc2C)CC1	CHRM1 antagonist 66
COC(=O)[C@]12CCCCC=C1N(Cc1ccccc1)C(=O)[C@H](CC(=O)NCC13CC4CC(CC(C4)C1)C3)C2	none (no result: CHRM1 antagonist, CHRM1 PAM, CHRM1 agonist)
CCSc1nc(N)c(NC(=O)c2ccc(Br)o2)c(=O)[nH]1	none

Bioassay records: PubChem BioAssay, The Scripps Research Institute Molecular Screening Center
